{"source": "paper PMC4824049", "about": "(Bioorganic & medicinal chemistry, 2015)", "key": {"C3H mammary carcinoma": {"test_system": "C3H mammary carcinoma", "test": "Growth inhibition of C3H mammary carcinoma in CDF1 mice", "format": "in vivo", "details": "20 mg/kg i.p., 5 daily treatments"}, "cathepsin L [1]": {"target": "T1, cathepsin L (Homo sapiens, UniProt P07711)", "T1 sequence (P07711 114-288 limits assumed)": "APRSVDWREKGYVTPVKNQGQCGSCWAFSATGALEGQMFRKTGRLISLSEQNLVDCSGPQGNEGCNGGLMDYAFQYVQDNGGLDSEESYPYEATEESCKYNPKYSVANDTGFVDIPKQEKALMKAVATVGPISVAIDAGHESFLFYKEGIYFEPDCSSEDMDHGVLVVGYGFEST", "T1 sequence (P07711 292-333 limits assumed)": "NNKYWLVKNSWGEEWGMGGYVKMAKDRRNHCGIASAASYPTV", "test": "Cathepsin L reaction progress curves / reversibility", "format": "biochemical", "details": "separate experiments, Supplementary data", "outline": "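No pre-incubation. Test compound at final 10, 5, 1, 0.5, 0.1, 0.01 and 0.005 µM was mixed with Z-FR-AMC (final 10 µM), and the reaction was started by adding cathepsin L in assay buffer. AMC fluorescence (ex 355/em 460 nm) was read every 30 s for 50 min.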"}, "HUVECs": {"test_system": "HUVECs", "test": "Cytotoxicity assay", "format": "cell-based, human", "details": "normal primary cells", "outline": "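Pooled-donor HUVECs were grown on collagen-1-coated flasks in M200 with gentamycin, amphotericin B and low-serum growth supplement at 37 °C and 5% CO2, used at passage 5 or lower. Cells were seeded at 9,000/well for 24 h, then given ten-fold serial dilutions of test compound for 48 h. Plates were TCA-fixed and stained with 0.4% SRB for 30 min. Absorbance was read at 540 nm, normalised to 630 nm. GI50 came from at least two replicates, averaged over at least three experiments.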"}, "[2]": {"test_system": "MDA-MB-231 breast cancer cells", "test": "MDA-MB-231 cell migration assay", "format": "cell-based, human", "details": "25 μM", "outline": "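MDA-MB-231 cells (DMEM, 10% FBS, gentamycin) were trypsinised at 80% confluence and counted. Each insert (8 µm pores, no Matrigel) received 50,000 cells in DMEM with 2% DMSO and test compound at 25 or 10 µM; the lower chamber held DMEM with 10% FBS as chemoattractant. E-64 served as positive control. After 24 h at 37 °C and 5% CO2, migrated cells were methanol-fixed and Diff-stained. Values were normalised to 2% DMSO vehicle, in triplicate.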"}, "human liver cathepsin L": {"target": "human liver cathepsin L (Homo sapiens, UniProt P07711)", "sequence (P07711 114-288 limits assumed)": "as the sequence (P07711 114-288 limits assumed) above", "sequence (P07711 292-333 limits assumed)": "as the sequence (P07711 292-333 limits assumed) above", "test": "Cathepsin L inhibition assay", "format": "biochemical", "details": "tested up to 10,000 nM"}, "Human liver Cathepsin B": {"target": "Human liver Cathepsin B (Homo sapiens, UniProt P07858)", "test": "Cathepsin B inhibition assay", "format": "biochemical", "outline": "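Human liver cathepsin B was pre-incubated with the test compound for 5 min at 37 °C, then Z-RR-AMC was added. Fluorescence (ex 355/em 460 nm) was read over 5 min at 37 °C. IC50 was fitted from triplicate experiments.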"}, "[3]": {"test": "E/Z isomerization in solution followed by 1H NMR", "format": "physicochemical", "details": "acetone, one week; isolated as Z isomer"}, "cathepsin L [4]": {"target": "T1, cathepsin L", "details": "cited from earlier work"}}, "note": "“Also recorded” adds a separate entry of the source."}
{"smiles": "NC(=S)N/N=C(\\c1ccccc1)c1cccc(C(=O)c2ccccc2)c1", "note": "[Compound 1, 3-Benzoylbenzophenone thiosemicarbazone]", "values": [{"measurement": "tumor growth delay (in words)", "setting": "C3H mammary carcinoma; C3H mammary carcinoma in CDF1 mice", "value": "showed efficacy in tumor growth delay; also recorded: modest, statistically relevant efficacy in tumor growth delay; also recorded: delayed growth in vivo"}, {"measurement": "tolerability in mouse model", "setting": "C3H mammary carcinoma; CDF1 mice bearing C3H mammary carcinoma", "value": "well-tolerated"}, {"measurement": "reversibility of cathepsin L inhibition", "setting": "cathepsin L [1]", "value": "slowly reversible"}, {"measurement": "cytotoxicity toward HUVECs (in words)", "setting": "HUVECs", "value": "low cytotoxicity; also recorded: very low cytotoxicity"}, {"measurement": "increase in inhibition of migration compared with positive control E-64", "setting": "[2]", "value": "greater than 2 fold"}]}
{"smiles": "NC(=S)N/N=C(\\c1ccc(F)cc1)c1cccc(C(=O)c2ccc(F)cc2)c1", "note": "[Compound 8, 1,3-Bis(4-fluorobenzoyl)benzene thiosemicarbazone]", "values": [{"measurement": "cytotoxicity toward HUVECs (in words)", "setting": "HUVECs", "value": "low cytotoxicity; also recorded: very low cytotoxicity"}]}
{"smiles": "NC(=S)N/N=C(\\c1ccc(Br)cc1)c1cccc(/C(=N/NC(N)=S)c2ccc(Br)cc2)c1", "note": "[Compound 10, 1,3-Bis(4-bromobenzoyl)benzene bis-thiosemicarbazone]", "values": [{"measurement": "activity against cathepsin L (in words)", "setting": "human liver cathepsin L", "value": "no activity"}, {"measurement": "activity against cathepsin B (in words)", "setting": "Human liver Cathepsin B", "value": "inactive"}]}
{"smiles": "CC(C)Oc1ccc(C(=O)c2cccc(/C(=N/NC(N)=S)c3ccc(OC(C)C)cc3)c2)cc1", "note": "[Compound 14, 1,3-Bis(4-isopropoxybenzoyl)benzene thiosemicarbazone]", "values": [{"measurement": "activity against cathepsin L (in words)", "setting": "human liver cathepsin L", "value": "inactive"}]}
{"smiles": "NC(=S)N/N=C(\\c1cccc(O)c1)c1cc(Br)cc(C(=O)c2cccc(O)c2)c1", "note": "[Compound 31, 1,3-Bis(3-hydroxybenzoyl)-5-bromobenzene thiosemicarbazone]", "values": [{"measurement": "cytotoxicity toward HUVECs (in words)", "setting": "HUVECs", "value": "very low cytotoxicity"}]}
{"smiles": "NC(=S)N/N=C(\\c1cc(Br)cc(C(=O)c2ccccc2F)c1)c1ccccc1F", "note": "[Compound 32, 1,3-Bis(2-fluorobenzoyl)-5-bromobenzene thiosemicarbazone]", "values": [{"measurement": "reversibility of cathepsin L inhibition", "setting": "cathepsin L [1]", "value": "slowly reversible"}, {"measurement": "isomerization on standing in solution", "setting": "[3]", "value": "did not isomerize"}, {"measurement": "cytotoxicity toward HUVECs (in words)", "setting": "HUVECs", "value": "low cytotoxicity; also recorded: very low cytotoxicity"}]}
{"smiles": "NC(=S)NN=C(c1cccc(O)c1)c1cccc(Br)c1", "note": "[X, (3-bromo-3′-hydroxybenzophenone) thiosemicarbazone]", "values": [{"measurement": "kinetic analysis of cathepsin L inhibition", "setting": "cathepsin L [4]", "value": "time-dependent and slowly reversible"}]}
